From ChEMBL document CHEMBL3763103, “Synthesis and evaluation of vitamin D receptor-mediated activities of cholesterol and vitamin D metabolites” (Eur J Med Chem, 2016) come the findings set out here.

Data set [1] concerns the target T1, Vitamin D3 receptor (Homo sapiens, UniProt P11473).
T1 sequence (P11473 whole entry): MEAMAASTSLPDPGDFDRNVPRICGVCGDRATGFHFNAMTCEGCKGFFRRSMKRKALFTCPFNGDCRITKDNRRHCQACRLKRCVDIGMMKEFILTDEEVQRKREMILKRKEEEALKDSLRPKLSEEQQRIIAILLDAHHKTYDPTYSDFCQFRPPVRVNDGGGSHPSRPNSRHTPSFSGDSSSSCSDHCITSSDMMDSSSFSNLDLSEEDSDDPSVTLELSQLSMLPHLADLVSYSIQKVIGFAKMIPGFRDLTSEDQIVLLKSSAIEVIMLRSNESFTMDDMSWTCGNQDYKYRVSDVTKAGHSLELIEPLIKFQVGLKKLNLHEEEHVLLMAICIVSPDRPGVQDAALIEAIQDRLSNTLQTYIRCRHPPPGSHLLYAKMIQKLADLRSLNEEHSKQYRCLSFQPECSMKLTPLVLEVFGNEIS
Put plainly: Antagonist activity against VP16 tagged-VDR-LBD (unknown origin) expressed in HEK293T cells assessed as inhibition of 1,25-dihydroxyvitamin D3-induced SRC1 coactivator peptide recruitment after 16 hrs by luciferase reporter gene based two hybrid assay. It counts as cell-based, HEK-293T. (In a reporter assay the amount or activity of a reporter protein is the signal.)

Data set [2] is described as follows: Cytotoxicity against HEK293T cells assessed as reduction in cell viability after 18 hrs by CellTiter-Glo luminescence assay. Format: cell-based, HEK-293T. Conditions: human, read-out: LD50.
Data set [3] has as its target T1, Vitamin D3 receptor. Put plainly: Agonist activity at human VP16 tagged-VDR-LBD after 16 hrs by luciferase reporter gene based transcription assay. The method in brief:
(§1)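 HEK293T cells were lipid-transfected with hVDR-Gal4 and 4×UAS luciferase reporter plasmids for 16 h. Cells were then plated at 15,000/well on matrigel in phenol-red-free DMEM with 2% charcoal-treated FBS. Compounds (1:3 serial dilution, max final 150 µM) were added after 4 h and incubated 16 h at 37°C; readout by Bright-Glo luminescence. […] Three experiments in quadruplicate; nonlinear regression.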

Data set [4] deals with T2, Vitamin D3 receptor (Homo sapiens) (UniProt P11473).
T2 sequence (whole entry): T1 sequence (P11473 whole entry)
Put plainly: Agonist activity at human VP16 tagged-VDR-LBD after 16 hrs by luciferase reporter gene based transcription assay relative to 1,25-dihydroxyvitamin D3. The method in brief:
as §1

Data set [5] deals with T2, Vitamin D3 receptor (Homo sapiens). Briefly: Agonist activity at VDR-LBD in human DU145 cells assessed as CYP24A1 expression at 7.5 uM after 18 hrs by qRT-PCR method relative to 1alpha,25-dihydroxyvitamin D3. Format: cell-based. Conditions: DU-145. Summed up:
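Non-transfected DU145 cells were grown in DMEM with 10% heat-inactivated FBS and plated on matrigel-coated 6-well plates overnight at 37°C. Total RNA was isolated and CYP24A1 fold change was measured by real-time RT-PCR (Ct method). Experiments were run in triplicate; significance by Dunnett ANOVA.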

For data set [6], the target named is T1, Vitamin D3 receptor. Put plainly: Antagonist activity against VDR-LBD (unknown origin) expressed in Escherichia coli assessed as inhibition of VDR agonist LG190178-induced SRC2-3 coactivator peptide recruitment after 30 mins by fluorescence polarization assay.
In data set [7] the target is T2, Vitamin D3 receptor (Homo sapiens). Put plainly: Agonist activity at VP16 tagged-VDR-LBD (unknown origin) expressed in HEK293T cells assessed as SRC1 coactivator peptide recruitment after 16 hrs by luciferase reporter gene based two hybrid assay relative to 1,25-dihydroxyvitamin D3. Format: cell-based. The conditions noted are these: HEK-293T. The method in brief:
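HEK293T cells were lipid-transfected with VP16-VDR-LBD, SRC1-GAL4 and 4×UAS luciferase reporter plasmids for 16 h. Cells were then plated at 15,000/well on matrigel in phenol-red-free DMEM with 2% charcoal-treated FBS. Three experiments in quadruplicate; nonlinear regression.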

The target in data set [8] is T1, Vitamin D3 receptor. Briefly: Agonist activity at VP16 tagged-VDR-LBD (unknown origin) expressed in HEK293T cells assessed as SRC1 coactivator peptide recruitment after 16 hrs by luciferase reporter gene based two hybrid assay. Format: cell-based, HEK-293T.
Data set [9] deals with T1, Vitamin D3 receptor. Put plainly: Agonist activity at VDR-LBD (unknown origin) expressed in Escherichia coli assessed as SRC2-3 coactivator peptide recruitment after 30 mins by fluorescence polarization assay.
In data set [10] the target is T2, Vitamin D3 receptor (Homo sapiens). Briefly: Agonist activity at VDR-LBD in human DU145 cells assessed as CYP24A1 expression at 7.5 uM in presence of 20 nM 1alpha,25-dihydroxyvitamin D3 after 18 hrs by qRT-PCR method. It counts as cell-based. Conditions: DU-145. Summed up: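 Non-transfected DU145 cells were grown in DMEM with 10% heat-inactivated FBS and plated on matrigel-coated 6-well plates overnight at 37°C. […] Total RNA was isolated and CYP24A1 fold change was measured by real-time RT-PCR (Ct method). Experiments were run in triplicate; significance by Dunnett ANOVA.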
A general note: In qPCR the cycle at which signal appears reflects the starting amount.

Calls of active or inactive are those of the source. The calls are words filed in the database; no cut-off is given here.

With `C[C@H](CCC(=O)O)[C@H]1CC[C@H]2[C@@H]3CC[C@@H]4C[C@H](O[C@@H]5O[C@H](C(=O)O)[C@@H](O)[C@H](O)[C@H]5O)CC[C@]4(C)[C@H]3CC[C@]12C`, the IC50 (commonly the concentration that inhibits the measured activity by half) is greater than 150 µM on Vitamin D3 receptor [1] and 31.5 µM at Vitamin D3 receptor [6]. In addition, the CC50 at 18 h in data set [2] was greater than 150 µM. Further, the EC50 (commonly the midpoint of the concentration-response curve) at Vitamin D3 receptor [3] is 12.3 µM; at Vitamin D3 receptor [8], 20.5 µM; on Vitamin D3 receptor [9], greater than 50 µM. Also, the Efficacy in [4] is 55%; in data set [7], 49%. Besides, in [5], the result was inactive.

Consider `CC(=O)O[C@@H]1CC[C@@]2(C)[C@H](CC[C@@H]3[C@@H]2CC[C@]2(C)[C@@H]([C@H](C)CCC(=O)O)CC[C@@H]32)C1`, for which the figures for the IC50 at Vitamin D3 receptor [1] and on Vitamin D3 receptor [6] were greater than 50 µM and 11 µM, respectively. Besides, the CC50 at 18 h in data set [2] is greater than 50 µM. In addition, the results for the half-maximal effective concentration (EC50) at Vitamin D3 receptor [8] and at Vitamin D3 receptor [9] were 1.49 µM and greater than 150 µM, respectively.

`C=C1/C(=C\C=C2/CCC[C@]3(C)[C@@H]([C@H](C)CC(=O)O)CC[C@@H]23)C[C@@H](O)C[C@@H]1O`: the IC50 on Vitamin D3 receptor [1] is greater than 100 µM; on Vitamin D3 receptor [6], 2.29 µM. Also, in data set [2], the CC50 at 18 h was greater than 100 µM. Moreover, the outcome in [5] was Active. Besides, the Efficacy in data set [7] is 55%. In addition, the EC50 was 0.87 µM at Vitamin D3 receptor [8] and greater than 100 µM at Vitamin D3 receptor [9].

For the molecule `C[C@H](CCC(=O)O[C@@H]1O[C@H](C(=O)O)[C@@H](O)[C@H](O)[C@H]1O)[C@H]1CC[C@H]2[C@@H]3CC[C@@H]4C[C@H](O)CC[C@]4(C)[C@H]3CC[C@]12C`, the IC50 at Vitamin D3 receptor [1] is greater than 150 µM; at Vitamin D3 receptor [6], 2.86 µM. In addition, the CC50 at 18 h in [2] is greater than 150 µM. The EC50 at Vitamin D3 receptor [3] was 21.3 µM; at Vitamin D3 receptor [8], 6.52 µM; on Vitamin D3 receptor [9], greater than 150 µM. Further, the Efficacy was 70% in data set [4] and 29% in data set [7]. Moreover, the outcome in data set [5] and in data set [10] was Active.

`COC(=O)CC[C@@H](C)[C@H]1CC[C@H]2[C@@H]3CC[C@@H]4C[C@H](O)CC[C@]4(C)[C@H]3CC[C@]12C`: the concentration for half-maximal inhibition (IC50) on Vitamin D3 receptor [1] is 15.1 µM; on Vitamin D3 receptor [6], greater than 150 µM. Also, the CC50 at 18 h in [2] was found to be 50.4 µM. For the same molecule, the concentration giving a half-maximal response (EC50) on Vitamin D3 receptor [8] and on Vitamin D3 receptor [9] was greater than 150 µM throughout.

In the case of `C[C@H](CCC(=O)O)[C@H]1CC[C@H]2[C@@H]3[C@@H](O)C[C@@H]4C[C@H](O)CC[C@]4(C)[C@H]3CC[C@]12C` [URSODIOL], the figures for the IC50 at Vitamin D3 receptor [1] and at Vitamin D3 receptor [6] were greater than 50 µM and greater than 150 µM, respectively. Also, the CC50 at 18 h in data set [2] was greater than 150 µM. Moreover, the EC50 on Vitamin D3 receptor [8] and at Vitamin D3 receptor [9] was greater than 150 µM throughout.

Consider `C[C@H](CCC(=O)NCC(=O)O)[C@H]1CC[C@H]2[C@@H]3CC[C@@H]4C[C@H](O)CC[C@]4(C)[C@H]3CC[C@]12C` [LITHOGLYCOCHOLATE], for which the figures for the 50% inhibitory concentration (IC50) at Vitamin D3 receptor [1] and on Vitamin D3 receptor [6] were greater than 50 µM and 40.1 µM, respectively. Further, the CC50 at 18 h in [2] is greater than 150 µM. Also, the EC50 on Vitamin D3 receptor [8] and at Vitamin D3 receptor [9] was greater than 150 µM throughout.

On to `C[C@H](CCC(=O)O)[C@H]1CC[C@H]2[C@@H]3[C@H](O)C[C@@H]4C[C@H](O)CC[C@]4(C)[C@H]3CC[C@]12C` [CHENODIOL], for which the IC50 on Vitamin D3 receptor [1] was greater than 50 µM; on Vitamin D3 receptor [6] it was greater than 150 µM. In [2], the CC50 at 18 h is greater than 150 µM. In addition, the EC50 on Vitamin D3 receptor [8] and on Vitamin D3 receptor [9] was greater than 150 µM in each case.

Consider `C[C@H](CCC(=O)O)[C@H]1CC[C@H]2[C@@H]3C[C@H](O)[C@@H]4C[C@H](O)CC[C@]4(C)[C@H]3CC[C@]12C` [HYODEOXYCHOLIC_ACID], for which the IC50 at Vitamin D3 receptor [1] was greater than 50 µM; on Vitamin D3 receptor [6], greater than 150 µM. Besides, the CC50 at 18 h in data set [2] was greater than 150 µM. The EC50 on Vitamin D3 receptor [8] and at Vitamin D3 receptor [9] was greater than 150 µM each time.

With `C[C@H](CCC(=O)O)[C@H]1CC[C@H]2[C@@H]3CC[C@@H]4C[C@H](OS(=O)(=O)O)CC[C@]4(C)[C@H]3CC[C@]12C`, the IC50 on Vitamin D3 receptor [1] is greater than 50 µM; on Vitamin D3 receptor [6] it was 23.3 µM. The CC50 at 18 h in [2] is greater than 150 µM. Moreover, the EC50 at Vitamin D3 receptor [8] and on Vitamin D3 receptor [9] was greater than 150 µM in each case.

For the molecule `C[C@H](CCC(=O)O)[C@H]1CC[C@H]2[C@@H]3CC[C@@H]4C[C@H](O)CC[C@]4(C)[C@H]3C[C@H](O)[C@]12C` [DEOXYCHOLIC ACID], the IC50 on Vitamin D3 receptor [1] is greater than 50 µM; at Vitamin D3 receptor [6], greater than 150 µM. Moreover, the CC50 at 18 h in data set [2] is greater than 150 µM. For the same molecule, the EC50 on Vitamin D3 receptor [8] and at Vitamin D3 receptor [9] was greater than 150 µM in each case.

`C[C@H](CCC(=O)O)[C@H]1CC[C@H]2[C@@H]3CC[C@@H]4C[C@H](O)CC[C@]4(C)[C@H]3CC[C@]12C` [LITHOCHOLIC ACID]: the CC50 at 18 h in data set [2] worked out at 55.9 µM.

Regarding `C[C@H](CCC(=O)NCCS(=O)(=O)O)[C@H]1CC[C@H]2[C@@H]3CC[C@@H]4C[C@H](O)CC[C@]4(C)[C@H]3CC[C@]12C` [TAUROLITHOCHOLIC ACID], the values for the IC50 at Vitamin D3 receptor [1] and at Vitamin D3 receptor [6] were greater than 50 µM and 14.5 µM, respectively. In addition, in data set [2], the CC50 at 18 h is greater than 150 µM. The EC50 on Vitamin D3 receptor [8] and on Vitamin D3 receptor [9] was greater than 150 µM in each case.
